ChEMBL document CHEMBL1165950, “Design and synthesis of new potent anticancer pyrazoles with high FLT3 kinase inhibitory selectivity” (Bioorg Med Chem, 2010)

Columns and labels:
[1] = system: MCF7; experiment: Cytotoxicity against human MCF7 cells assessed as cell growth at 1 uM after 48 hrs by sulforhodamine B assay; assay type: functional; conditions: MCF7, 48 h, read-out: Activity
[2] = system: NCI-H226; experiment: Cytotoxicity against human NCI-H226 cells assessed as cell growth at 10 uM after 48 hrs by sulforhodamine B assay; assay type: functional; conditions: NCI-H226, 48 h, read-out: Activity
[3] = system: MCF7; experiment: Cytotoxicity against human MCF7 cells assessed as cell growth at 10 uM after 48 hrs by sulforhodamine B assay; assay type: functional; conditions: MCF7, 48 h, read-out: Activity
[4] = system: UO-31; experiment: Cytotoxicity against human UO31 cells assessed as cell growth at 10 uM after 48 hrs by sulforhodamine B assay; assay type: functional; conditions: UO-31, 48 h, read-out: Activity
[5] = system: NCI-H226; experiment: Cytotoxicity against human NCI-H226 cells assessed as cell growth at 100 nM after 48 hrs by sulforhodamine B assay; assay type: functional; conditions: NCI-H226, 48 h, read-out: Activity
[6] = system: 786-0; experiment: Cytotoxicity against human 786-0 cells assessed as cell growth at 10 uM after 48 hrs by sulforhodamine B assay; assay type: functional; conditions: 786-0, 48 h, read-out: Activity
[7] = system: HCC 2998; experiment: Growth inhibition of human HCC2998 cells after 48 hrs by sulforhodamine B assay; assay type: functional; conditions: HCC 2998, 48 h; for CC50: read-out: LC50 (the source's name)
Method in brief: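 NCI 60-cell screen, five-dose mode. Cells grown in RPMI 1640 with 5% FBS and 2 mM L-glutamine and plated at 5000-40,000 cells/well according to doubling time. After 24 h preincubation, a Tz plate was TCA-fixed. Five concentrations (10-fold or 1/2 log dilutions) were applied for 48 h at 37 °C. SRB staining read at 515 nm. IC50 taken from [(Ti-Tz)/(C-Tz)]×100 = 50.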

[8] = molecular target: Receptor-type tyrosine-protein kinase FLT3 (Homo sapiens, UniProt P36888); experiment: Inhibition of FLT3 by HotSpot assay
Receptor-type tyrosine-protein kinase FLT3, sequence (P36888 whole entry): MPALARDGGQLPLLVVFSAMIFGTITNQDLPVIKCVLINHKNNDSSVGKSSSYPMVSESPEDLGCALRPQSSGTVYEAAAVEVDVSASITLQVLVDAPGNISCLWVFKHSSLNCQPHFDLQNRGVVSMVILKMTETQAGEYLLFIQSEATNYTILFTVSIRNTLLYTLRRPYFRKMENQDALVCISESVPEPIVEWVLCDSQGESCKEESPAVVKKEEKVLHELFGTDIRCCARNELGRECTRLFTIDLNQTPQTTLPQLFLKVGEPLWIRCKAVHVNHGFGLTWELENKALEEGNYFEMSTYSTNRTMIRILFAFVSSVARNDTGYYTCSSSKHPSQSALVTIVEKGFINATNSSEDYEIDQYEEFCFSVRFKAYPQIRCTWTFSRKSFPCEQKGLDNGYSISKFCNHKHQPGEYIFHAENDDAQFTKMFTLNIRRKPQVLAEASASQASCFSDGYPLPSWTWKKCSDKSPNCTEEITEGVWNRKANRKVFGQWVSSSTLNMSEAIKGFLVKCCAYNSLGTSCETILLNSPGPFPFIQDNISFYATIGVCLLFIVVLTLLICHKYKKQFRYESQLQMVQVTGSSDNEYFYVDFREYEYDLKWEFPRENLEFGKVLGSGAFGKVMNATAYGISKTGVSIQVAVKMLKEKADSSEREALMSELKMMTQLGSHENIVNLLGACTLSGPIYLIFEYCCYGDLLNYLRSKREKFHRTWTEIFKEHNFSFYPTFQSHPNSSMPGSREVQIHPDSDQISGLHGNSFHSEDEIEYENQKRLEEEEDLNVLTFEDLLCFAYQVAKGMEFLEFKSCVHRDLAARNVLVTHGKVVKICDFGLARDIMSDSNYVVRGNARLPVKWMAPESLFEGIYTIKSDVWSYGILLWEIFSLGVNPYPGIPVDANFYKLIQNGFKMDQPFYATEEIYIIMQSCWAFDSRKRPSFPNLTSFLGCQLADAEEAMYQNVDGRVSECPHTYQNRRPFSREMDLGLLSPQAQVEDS

[9] = molecular target: Receptor-type tyrosine-protein kinase FLT3 (Homo sapiens) (UniProt P36888); experiment: Inhibition of FLT3 at 10 uM by HotSpot assay
Receptor-type tyrosine-protein kinase FLT3 (Homo sapiens), sequence (P36888 whole entry): as above

Structure (SMILES) | growth at 1 µM [1] [%] | growth at 10 µM [2] [%] | growth at 10 µM [3] [%] | growth at 10 µM [4] [%] | growth at 0.1 µM [5] [%] | growth at 10 µM [6] [%] | GI50 [7] [µM] | TGI [7] [µM] | CC50 [7] [µM] | IC50 [8] [µM] | inhibition [9] [%]
Cc1cc(O)cc(-c2nn(CC#N)cc2-c2ccnc(-c3ccc(Oc4ccccc4)cc3)c2)c1 | -34 | -63 | -82 | -81 | 95 | -93 | 1.91 | 3.39 | 6.02 | – | –
COc1cc(C)cc(-c2nn(CC#N)cc2-c2ccc(-c3cccc(C(C)=O)c3)nc2)c1 | 7 | -3 | -28 | -6 | 86 | – | 2.08 | 6.77 | 54.4 | – | –
Cc1cc(O)cc(-c2nn(CC#N)cc2-c2ccnc(-c3ccc(N(C)C)cc3)c2)c1 | 10 | -38 | -61 | -19 | 100 | -49 | 3.19 | 13.2 | 37.2 | – | –
COc1cc(C)cc(-c2c(-c3ccnc(-c4ccc(C(C)=O)cc4)c3)cnn2CC#N)c1 | 16 | 35 | 17 | 15 | 96 | 20 | 3.41 | > 100 | > 100 | – | –
COc1cc(C)cc(-c2c(-c3ccnc(-c4ccc(N(C)C)cc4)c3)cnn2CC#N)c1 | – | – | – | 7 | – | 6 | – | – | – | 1.74 | 82.3
COc1cc(C)cc(-c2nn(CC#N)cc2-c2ccnc(-c3ccc(N(C)C)cc3)c2)c1 | 7 | -22 | -13 | – | 49 | -36 | 0.455 | 1.93 | 9.69 | – | –
